# Most compounds without a hit are left out; they make up all but 1.7% or so of the library.
# DNMT1 inh = blocks human DNA methyltransferase DNMT1; P26358; AID 588458; 360,000 compounds, 0.83% hits; inhibition (reported as % activation of signal), % at 10 µM; DNMT1 molecular beacon, Hinp1I cleavage, fluorescence; in the data active means inhibition above about 50%
# Scp1 inh = blocks human Scp-1 phosphatase activity; Q9GZU7; Recombinant Scp1, phosphopeptide, malachite green phosphate absorbance; inhibition, % at 20 µM; 340,000 compounds, 0.88% hits; AID 493091;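 active means inhibition above about 50% at 20 µM, limit read from the data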;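 further: plate controls were DMSO wells with enzyme for no effect and wells lacking enzyme for full effect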
# Target sequence (Q9GZU7 76-261 limits assumed): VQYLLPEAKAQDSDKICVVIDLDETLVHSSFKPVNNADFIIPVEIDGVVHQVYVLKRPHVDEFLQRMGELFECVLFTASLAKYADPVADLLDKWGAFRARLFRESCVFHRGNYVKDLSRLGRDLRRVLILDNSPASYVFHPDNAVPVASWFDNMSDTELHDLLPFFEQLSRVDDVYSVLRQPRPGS
#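 System: SCP-1 catalytic domain; Reagent: Phospho 17-mer peptide substrate; Doses: one concentration, 20 µM, with 1.0% DMSO; Incubation: 45 min room-temperature reaction, 5 min colour, 30 min stabiliser; Signal: Phosphate-binding colour reagent, absorbance read at 630 nm.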
# STEP inh = STEP (human) phosphatase inhibition. recombinant STEP, OMFP fluorogenic substrate, fluorescence. inhibition, % at 20 µM. 360,000 compounds, 0.25% hits. P54829;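 active means inhibition at 20 µM, scaled per plate between control wells, above about 37%, limit read from the data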;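 further: 0% = DMSO with enzyme and substrate and 100% = substrate only without enzyme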
#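 System: STEP phosphatase, cell-free reaction; Buffer or medium: Bis-Tris pH 6.0 buffer with DTT, detergent; Incubation: 20 min at room temperature, dark; Measured by: fluorescence, 480/540 nm.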
# SUMO1-SIM PPI = SUMO1-SIM interaction modulation; P63165; SUMO1 binding to a labelled peptide, TR-FRET, 1 h; inhibition, % at 20 µM; 360,000 compounds, 0.33% hits; AID 602429; in the data active means inhibition above about 37%
# Target sequence (P63165 whole entry, looked up): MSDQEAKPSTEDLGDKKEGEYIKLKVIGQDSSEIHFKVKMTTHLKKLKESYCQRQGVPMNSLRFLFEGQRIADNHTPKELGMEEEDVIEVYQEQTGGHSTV
# LMPTP inh = blocks human LMPTP phosphatase; 360,000 compounds, 0.22% hits; recombinant LMPTP-A, OMFP fluorogenic substrate, fluorescence intensity; P24666; inhibition, % at 20 µM;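 active means compounds that cut the enzyme signal by at least half of the control window in the single-dose screen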;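 further: plate controls were DMSO wells with enzyme plus substrate for no effect and substrate without enzyme for full effect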
# Target sequence (P24666 whole entry, looked up): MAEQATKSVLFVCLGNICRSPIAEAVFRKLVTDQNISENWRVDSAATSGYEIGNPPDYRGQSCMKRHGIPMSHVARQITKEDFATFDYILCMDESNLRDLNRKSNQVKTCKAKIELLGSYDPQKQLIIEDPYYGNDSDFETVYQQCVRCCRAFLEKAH
#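 Test system: LMPTP-A, protein tyrosine phosphatase of low molecular weight; Input: 0.625 nM enzyme; Incubation: 50 min dark incubation at room temperature; Signal: endpoint fluorescence intensity from OMFP dephosphorylation; Read-out basis: % inhibition versus control wells.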
# Starred values were filed as active, the others as inactive; i = inactive; . = not tested or not shown.
SMILES,DNMT1 inh,Scp1 inh,STEP inh,SUMO1-SIM PPI,LMPTP inh
CCn1c(SCC(=O)c2ccc(C)cc2)nnc1-c1ccoc1C,0,-3,-1,0,0
O=C(NCCN1CCOCC1)C1CCN(S(=O)(=O)N2CCCCC2)CC1,1,1,0,64*,0
Nc1c(/C=C2/C=CC(=O)C(O)=C2)c(=O)nc2sc(CC(=O)N3CCOCC3)nn12,19,71*,2,-6,2
O=c1/c(=C\c2cc([N+](=O)[O-])cc([N+](=O)[O-])c2O)sc2nc3ccccc3n12,18,80*,35,27,9
O=C(COc1ccccc1-c1ccccc1)NCc1ccco1,1,-8,2,3,1
Cc1ccc(N(CC(=O)NCc2ccco2)C(=O)CNS(=O)(=O)c2ccccc2)c(C)c1,2,7,-4,-1,0
O=C(Nc1nccs1)c1cccc(N2C(=O)c3cccc4c([N+](=O)[O-])ccc(c34)C2=O)c1,78*,-2,-2,-14,-3
CCc1nccn1CCC(=O)NC1CCCc2c1cnn2-c1ccc(F)cc1F (centres undefined),-1,-5,9,3,-1
O=S(=O)(O)c1cc(O)c(N=Nc2ccc(O)cc2O)c2ccccc12,55*,61*,10,44*,50
O=C(O)c1cc2ccccc2cn1,4,3,3,1,14
Cc1ccc(-c2nc(NCCN3CCOCC3)c3ccccc3n2)cc1,0,-8,-2,3,50*
CCN1/C(=C/C=C/c2oc3ccc(-c4ccccc4)cc3[n+]2CC)Oc2ccc(-c3ccccc3)cc21,149*,18,i,57*,14
COc1ccc(-c2csc(/C(C#N)=C\c3ccc(O)c([N+](=O)[O-])c3)n2)cc1OC,-9,32,3,38*,1
N#Cc1ccc(NC(=O)c2sc3cc(C(F)(F)F)cnc3c2-c2cccs2)cc1,0,-12,2,56*,0
C(=C\c1nc(N2CCCCCC2)c2ccccc2n1)/c1ccccc1,-6,2,3,-1,56*
CC(Sc1nnc2ccccn12)C(=O)Nc1ccc2c(c1)OCCO2 (centres undefined),-2,1,-1,104*,0
O=c1ccc2cc3c([nH]c4ccc(Br)cc43)oc-2c1O,7,.,1,22,52*
Fc1cccc(F)c1/C=C/c1ccc2ccccc2n1,5,-1,0,-14,2
COC(=O)c1sc(NC(=O)c2cc(-c3ccccc3)nc3ccccc23)c(C#N)c1C,-27,-9,91*,4,1
Cn1cc(P(=S)(N2CCOCC2)N2CCOCC2)cc1P(=O)(N1CCOCC1)N1CCOCC1,-3,-4,8,-4,1
COc1ccc(C(=O)NCC(c2ccccc2)c2ccccc2)cc1S(=O)(=O)N1CCOCC1,-4,-8,2,-3,1
CCN(CC)c1ccc(/C=N/NC(=O)Nc2ccccc2)cc1,-17,-1,2,-10,4
O=C(N/N=C/c1ccccc1O)c1cccc(C(F)(F)F)c1,3,53*,5,4,20
CC(=O)c1c(C)[nH]c(C(=O)OCC(=O)c2ccc3c(c2)NC(=O)CO3)c1C,-3,-9,-1,65*,2
O=C(CNC(=O)c1cccc(OC(F)F)c1)OCC(=O)c1ccccc1,-2,-1,-2,1,-2
SMILES,DNMT1 inh,Scp1 inh,STEP inh,SUMO1-SIM PPI,LMPTP inh
O=C1NC(Cc2ccc(O)cc2)c2nc3ccccc3c(=O)n2-c2ncccc21 (centres undefined),5,.,1,0,0
Cc1nc(N=Nc2ccc(O)cc2)n[nH]1,0,81*,1,-33,-1
Cc1cnc(C=NNC(N)=S)c2cccc(N)c12,114*,84*,97*,107*,86*
Clc1cccc(Cl)c1Cn1cnc(=NCc2ccco2)c2[nH]cnc21,1,6,4,2,84*
CCCc1cc(=O)[nH]c(SCC(=O)N2CCc3ccccc3C2)n1,1,-4,-2,0,-1
O=C1/C(=C/c2ccco2)CCc2ccccc21,-4,-10,1,-19,0
Cc1ccc(CNS(=O)(=O)c2ccc(-n3cnnn3)c(C)c2)cc1,2,4,0,-6,0
CC(C(=O)N(C)C1CCS(=O)(=O)C1)N1C(=O)/C(=C/c2ccc(F)cc2)SC1=S (centres undefined),0,-2,8,-36,0
CCC(Br)C(=O)Nc1ccc(OC)cc1 (centres undefined),0,-10,1,-1,-2
Cc1c2cnn(CC(=O)NCCN3CCOCC3)c(=O)c2c(C)n1Cc1ccccc1F,3,10,-1,5,-1
Cc1cc(N)ccc1N1CCCC1,83*,3,24,2,68*
CC[n+]1c(/C=C(\C)OC)sc2ccccc21,5,-1,1,1,23
O=C1OC(c2cccs2)Sc2ccccc21 (centres undefined),0,.,0,8,0
CC(=O)c1ccc(NC(=O)c2ccc(CNc3c(N4CCOCC4)c(=O)c3=O)cc2)cc1,7,-4,0,0,1
COc1ccc(N2CSC3=C(C#N)C(c4cccc(OC)c4OC)CC(=O)N3C2)cc1 (centres undefined),-12,52*,1,-8,5
C#CCn1cc(C=C2C(=O)c3ccccc3C2=O)c2ccccc21,60*,-4,-5,-12,6
CC(C)C(=O)N1CCC1(C)C(=O)Nc1cccc(Oc2ccccc2)c1 (centres undefined),-3,.,-1,-2,1
Cc1cccc(NC(=O)c2cc(-c3cc(C)ccc3O)n[nH]2)c1,5,-22,-3,0,0
CCCCN(CCCC)CCNC(=O)CN1C(=O)COc2ccc(S(=O)(=O)N3CCC(C)CC3)cc21,0,-2,-2,-1,0
CC(C)S(=O)(=O)c1csc(C(=O)Nc2ccc(F)cc2)c1N,1,92*,-2,3,-2
Cc1ccc2oc(=O)c3cc(C(=O)NCCN4CCN(C)CC4)sc3c2c1,6,-4,1,-18,-4
CC(C)c1onc(C(=O)N2CCN(C(c3ccccc3)c3ccccc3)CC2)c1[N+](=O)[O-],3,21,1,43*,-1
O=C(Nc1ccc(-n2nncc2-c2ccco2)cc1)c1cc2ccccc2oc1=O,112*,35,45*,57*,20

# Source: PubChem BioAssay (Sanford-Burnham Center for Chemical Genomics)
